# From ChEMBL document CHEMBL1137567, “First example of phosphoramidate approach applied to a 4'-substituted purine nucleoside (4'-azidoadenosine): conversion of an inactive nucleoside to a submicromolar compound versus hepatitis C virus” (J Med Chem, 2007)
# Experiments:
# Hepatitis C virus = experiment: Inhibition of HCV 1b in Huh7 cells by replicon assay; format: functional, organism-based, Hepacivirus hominis; settings: Huh-7
# Outline: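 Huh-7-derived line 2209-23 stably carrying a bicistronic HCV genotype 1b replicon with a renilla luciferase reporter. Replication was read out by the reporter. The EC50 is the concentration reducing HCV replication by 50%.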
# [1] = Cytotoxicity activity against Huh7 cells by WST assay; format: cell-based, Huh-7; settings: human
# Outline: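 Cytotoxicity was read out as the CC50, the concentration lowering cell viability by 50%, from a WST viability readout. Cells were the HCV replicon cell line 2209-23, derived from Huh-7 and carrying a stable genotype 1b bicistronic replicon with a renilla luciferase reporter.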
EC50 (Hepatitis C virus) [µM],SMILES,CC50 [1] [µM]
> 100,C[C@H](NP(=O)(OC[C@@]1(N=[N+]=[N-])O[C@@H](n2cnc3c(N)ncnc32)[C@H](O)[C@@H]1O)Oc1cccc2ccccc12)C(=O)OC(C)(C)C (some centres undefined),> 100
1.5,CCOC(=O)[C@H](C)NP(=O)(OC[C@@]1(N=[N+]=[N-])O[C@@H](n2cnc3c(N)ncnc32)[C@H](O)[C@@H]1O)Oc1ccccc1 (some centres undefined),> 100
> 100,C[C@H](NP(=O)(OC[C@@]1(N=[N+]=[N-])O[C@@H](n2cnc3c(N)ncnc32)[C@H](O)[C@@H]1O)Oc1ccccc1)C(=O)OC(C)(C)C (some centres undefined),> 100
> 100,[N-]=[N+]=N[C@]1(CO)O[C@@H](n2cnc3c(N)ncnc32)[C@H](O)[C@@H]1O,> 100

SMILES,EC50 (Hepatitis C virus) [µM],CC50 [1] [µM]
C[C@H](NP(=O)(OC[C@@]1(N=[N+]=[N-])O[C@@H](n2cnc3c(N)ncnc32)[C@H](O)[C@@H]1O)Oc1cccc2ccccc12)C(=O)OCc1ccccc1 (some centres undefined),0.22,> 100
CCOC(=O)[C@H](C)NP(=O)(OC[C@@]1(N=[N+]=[N-])O[C@@H](n2cnc3c(N)ncnc32)[C@H](O)[C@@H]1O)Oc1cccc2ccccc12 (some centres undefined),0.59,> 100
C[C@H](NP(=O)(OC[C@@]1(N=[N+]=[N-])O[C@@H](n2cnc3c(N)ncnc32)[C@H](O)[C@@H]1O)Oc1ccccc1)C(=O)OCc1ccccc1 (some centres undefined),4,> 100
